Experimental data: ChEMBL document CHEMBL3797186, “Single Residue Substitutions That Confer Voltage-Gated Sodium Ion Channel Subtype Selectivity in the NaV1.7 Inhibitory Peptide GpTx-1” (J Med Chem, 2016)
pIC50: −log10 of the molar value. Positions of bridges follow the written chain, without caps; N, C: chain ends. Residues, ends and D or L forms follow the SMILES beside them.

Experiments:
[1] = molecular target: Sodium channel protein type 5 subunit alpha (Homo sapiens, UniProt Q14524); assay: Inhibition of human Nav1.5 expressed in HEK293 cells assessed as inward peak current by ion-works quattro patch clamp electrophysiology method; assay type: cell-based
Procedure, shortened: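 Stable HEK293 line expressing human NaV1.5, recorded by population patch clamp on the IonWorks Quattro.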

[2] = molecular target: Sodium channel protein type 9 subunit alpha (Homo sapiens, UniProt Q15858); assay: Inhibition of human Nav1.7 expressed in HEK293 cells assessed as inward peak current by ion-works quattro patch clamp electrophysiology method; assay type: cell-based
Sodium channel protein type 9 subunit alpha, sequence (Q15858 whole entry): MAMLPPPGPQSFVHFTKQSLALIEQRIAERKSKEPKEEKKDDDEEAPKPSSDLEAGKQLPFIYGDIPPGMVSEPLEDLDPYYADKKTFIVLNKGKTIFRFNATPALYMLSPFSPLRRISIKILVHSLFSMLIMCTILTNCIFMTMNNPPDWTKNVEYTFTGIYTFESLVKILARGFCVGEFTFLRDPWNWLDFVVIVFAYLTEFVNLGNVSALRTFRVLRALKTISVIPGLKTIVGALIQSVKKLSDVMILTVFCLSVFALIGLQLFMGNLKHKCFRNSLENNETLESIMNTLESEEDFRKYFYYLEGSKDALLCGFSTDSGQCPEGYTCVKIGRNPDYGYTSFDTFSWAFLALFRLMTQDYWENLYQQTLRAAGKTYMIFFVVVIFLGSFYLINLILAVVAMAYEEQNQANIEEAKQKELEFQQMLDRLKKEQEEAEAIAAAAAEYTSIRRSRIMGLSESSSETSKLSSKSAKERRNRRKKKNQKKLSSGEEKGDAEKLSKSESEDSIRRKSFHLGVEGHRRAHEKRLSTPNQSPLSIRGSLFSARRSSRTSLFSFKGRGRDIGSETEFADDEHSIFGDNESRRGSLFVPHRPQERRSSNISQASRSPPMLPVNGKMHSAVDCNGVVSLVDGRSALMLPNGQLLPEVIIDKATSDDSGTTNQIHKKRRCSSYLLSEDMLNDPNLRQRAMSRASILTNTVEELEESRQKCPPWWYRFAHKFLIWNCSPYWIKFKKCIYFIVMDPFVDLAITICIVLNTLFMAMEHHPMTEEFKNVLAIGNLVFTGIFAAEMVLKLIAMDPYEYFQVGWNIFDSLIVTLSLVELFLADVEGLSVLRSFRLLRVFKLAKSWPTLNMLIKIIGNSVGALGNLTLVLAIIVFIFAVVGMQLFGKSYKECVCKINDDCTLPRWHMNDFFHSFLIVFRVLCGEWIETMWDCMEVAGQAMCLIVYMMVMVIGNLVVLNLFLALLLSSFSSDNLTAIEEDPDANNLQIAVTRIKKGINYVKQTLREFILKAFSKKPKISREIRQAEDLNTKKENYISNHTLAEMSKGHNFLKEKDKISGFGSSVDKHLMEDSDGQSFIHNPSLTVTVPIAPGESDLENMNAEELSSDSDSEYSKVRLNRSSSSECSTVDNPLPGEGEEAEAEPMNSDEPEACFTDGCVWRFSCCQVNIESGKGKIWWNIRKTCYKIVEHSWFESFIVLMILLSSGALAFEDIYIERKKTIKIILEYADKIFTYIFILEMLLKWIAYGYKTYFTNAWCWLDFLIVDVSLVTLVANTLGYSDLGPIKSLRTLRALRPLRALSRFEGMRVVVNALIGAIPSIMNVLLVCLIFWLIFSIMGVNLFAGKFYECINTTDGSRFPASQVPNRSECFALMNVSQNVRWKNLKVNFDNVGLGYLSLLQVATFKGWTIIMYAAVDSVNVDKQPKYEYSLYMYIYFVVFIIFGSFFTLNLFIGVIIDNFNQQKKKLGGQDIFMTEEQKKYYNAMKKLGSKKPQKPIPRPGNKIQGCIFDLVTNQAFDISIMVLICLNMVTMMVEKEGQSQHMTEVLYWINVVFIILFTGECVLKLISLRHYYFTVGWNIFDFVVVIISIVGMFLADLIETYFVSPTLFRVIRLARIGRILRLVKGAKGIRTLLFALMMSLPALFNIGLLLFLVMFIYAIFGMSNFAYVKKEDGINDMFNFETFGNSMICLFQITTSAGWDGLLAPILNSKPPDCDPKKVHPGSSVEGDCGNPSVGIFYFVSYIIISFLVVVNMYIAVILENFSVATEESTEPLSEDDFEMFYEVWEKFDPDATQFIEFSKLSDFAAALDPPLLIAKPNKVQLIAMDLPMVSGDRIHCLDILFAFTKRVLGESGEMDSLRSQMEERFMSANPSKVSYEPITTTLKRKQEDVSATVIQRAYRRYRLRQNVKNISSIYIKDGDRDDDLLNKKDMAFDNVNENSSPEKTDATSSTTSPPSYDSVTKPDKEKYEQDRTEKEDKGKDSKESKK

Sodium channel protein type 5 subunit alpha, sequence (Q14524 whole entry): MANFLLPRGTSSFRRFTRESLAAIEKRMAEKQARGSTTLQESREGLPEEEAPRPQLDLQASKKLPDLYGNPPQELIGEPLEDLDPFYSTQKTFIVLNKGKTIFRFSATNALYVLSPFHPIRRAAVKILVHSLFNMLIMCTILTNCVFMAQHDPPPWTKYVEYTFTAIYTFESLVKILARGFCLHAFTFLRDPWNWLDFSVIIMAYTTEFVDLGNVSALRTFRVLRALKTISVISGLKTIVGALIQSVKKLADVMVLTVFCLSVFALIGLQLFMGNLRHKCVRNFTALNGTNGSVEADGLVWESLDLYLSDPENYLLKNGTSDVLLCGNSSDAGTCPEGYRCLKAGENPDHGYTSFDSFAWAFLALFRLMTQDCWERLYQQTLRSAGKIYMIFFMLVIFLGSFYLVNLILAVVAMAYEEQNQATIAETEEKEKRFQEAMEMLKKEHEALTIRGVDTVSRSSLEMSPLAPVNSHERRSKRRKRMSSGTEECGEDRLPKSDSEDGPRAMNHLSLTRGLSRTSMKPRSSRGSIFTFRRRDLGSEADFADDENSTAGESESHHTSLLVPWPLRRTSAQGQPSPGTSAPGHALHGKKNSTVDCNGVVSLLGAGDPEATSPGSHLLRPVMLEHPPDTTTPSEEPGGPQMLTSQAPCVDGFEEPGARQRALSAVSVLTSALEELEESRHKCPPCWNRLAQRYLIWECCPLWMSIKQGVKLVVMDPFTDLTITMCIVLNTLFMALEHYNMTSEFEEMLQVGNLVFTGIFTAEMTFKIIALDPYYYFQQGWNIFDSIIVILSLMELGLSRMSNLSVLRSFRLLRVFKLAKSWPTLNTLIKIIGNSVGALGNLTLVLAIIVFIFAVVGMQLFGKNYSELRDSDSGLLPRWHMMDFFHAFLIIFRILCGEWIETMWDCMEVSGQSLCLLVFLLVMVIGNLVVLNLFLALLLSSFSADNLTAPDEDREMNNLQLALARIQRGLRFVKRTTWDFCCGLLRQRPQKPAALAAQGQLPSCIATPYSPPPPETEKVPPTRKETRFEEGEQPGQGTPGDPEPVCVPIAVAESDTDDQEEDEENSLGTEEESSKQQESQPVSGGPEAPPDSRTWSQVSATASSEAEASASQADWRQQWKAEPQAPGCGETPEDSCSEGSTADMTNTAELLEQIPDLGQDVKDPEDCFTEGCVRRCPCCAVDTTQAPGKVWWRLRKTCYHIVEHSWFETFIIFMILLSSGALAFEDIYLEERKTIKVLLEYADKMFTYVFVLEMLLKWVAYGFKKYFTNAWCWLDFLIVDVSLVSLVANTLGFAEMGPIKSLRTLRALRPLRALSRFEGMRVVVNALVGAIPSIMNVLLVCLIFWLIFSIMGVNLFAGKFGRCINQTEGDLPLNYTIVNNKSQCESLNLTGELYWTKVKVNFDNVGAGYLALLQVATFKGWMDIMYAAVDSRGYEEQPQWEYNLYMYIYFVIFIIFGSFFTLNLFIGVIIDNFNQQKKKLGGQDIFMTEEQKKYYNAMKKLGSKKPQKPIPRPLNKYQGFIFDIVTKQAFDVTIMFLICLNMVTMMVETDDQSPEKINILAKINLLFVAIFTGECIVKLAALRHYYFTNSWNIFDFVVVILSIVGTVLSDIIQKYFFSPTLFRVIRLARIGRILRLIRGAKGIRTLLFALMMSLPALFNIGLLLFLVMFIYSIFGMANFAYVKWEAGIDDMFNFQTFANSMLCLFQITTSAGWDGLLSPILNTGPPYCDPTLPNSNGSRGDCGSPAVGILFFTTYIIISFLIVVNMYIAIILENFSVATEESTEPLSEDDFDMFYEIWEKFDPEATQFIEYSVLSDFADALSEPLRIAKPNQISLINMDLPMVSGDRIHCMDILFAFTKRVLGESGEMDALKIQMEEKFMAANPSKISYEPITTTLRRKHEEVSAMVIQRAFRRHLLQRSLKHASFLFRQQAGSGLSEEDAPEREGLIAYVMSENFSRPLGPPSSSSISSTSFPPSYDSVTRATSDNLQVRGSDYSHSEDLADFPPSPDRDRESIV

Row | SMILES | pIC50 [1] | pIC50 [2]
1 | CC[C@H](C)[C@@H]1NC(=O)[C@@H]2CSSC[C@@H]3NC(=O)[C@H](CCCCN)NC(=O)[C@H](CC(C)C)NC(=O)[C@H](CC(N)=O)NC(=O)[C@@H]4CCCN4C(=O)[C@H](CCCNC(=N)N)NC(=O)[C@H](CSSC[C@H](NC(=O)[C@@H](N)CC(=O)O)C(=O)N[C@@H](CC(C)C)C(=O)NCC(=O)N[C@@H](Cc4ccccc4)C(=O)N[C@@H](CCSC)C(=O)N[C@@H](CCCNC(=N)N)C(=O)N[C@@H](CCCCN)C(=O)N2)NC(=O)[C@H](CSSC[C@@H](C(=O)N[C@@H](CCCCN)C(=O)N[C@@H](Cc2ccc(O)cc2)C(=O)N[C@H](C(=O)N[C@@H](Cc2ccccc2)C(N)=O)C(C)C)NC(=O)[C@H](Cc2c[nH]c4ccccc24)NC(=O)[C@H](CCCCN)NC(=O)[C@H](Cc2cnc[nH]2)NC(=O)[C@H]([C@@H](C)O)NC(=O)[C@H](CCCNC(=N)N)NC(=O)[C@H](CO)NC3=O)NC(=O)[C@H](CCCCN)NC(=O)[C@H](CC(=O)O)NC(=O)[C@H](CC(N)=O)NC(=O)[C@H](CC(=O)O)NC(=O)[C@@H]2CCCN2C1=O (H-DCLGFMRKCIPDNDKCCRPNLKCSRTHKWCKYVF-NH2; disulfide 2-17, 9-23, 16-30) | < 5.30 | 6.70
2 | CC[C@H](C)[C@@H]1NC(=O)[C@@H]2CSSC[C@@H]3NC(=O)[C@H](C(C)C)NC(=O)[C@H](CC(C)C)NC(=O)[C@H](CC(N)=O)NC(=O)[C@@H]4CCCN4C(=O)[C@H](CCCNC(=N)N)NC(=O)[C@H](CSSC[C@H](NC(=O)[C@H](CC(=O)O)NC(=O)[C@@H](N)Cc4c[nH]c5ccccc45)C(=O)N[C@@H](CC(C)C)C(=O)NCC(=O)N[C@@H](Cc4ccccc4)C(=O)N[C@@H](CCSC)C(=O)N[C@@H](CCCNC(=N)N)C(=O)N[C@@H](CCCCN)C(=O)N2)NC(=O)[C@H](CSSC[C@@H](C(=O)N[C@@H](CCCCN)C(=O)N[C@@H](Cc2ccc(O)cc2)C(=O)N[C@H](C(=O)N[C@@H](Cc2ccccc2)C(N)=O)C(C)C)NC(=O)[C@H](Cc2c[nH]c4ccccc24)NC(=O)[C@H](CCCCN)NC(=O)[C@H](Cc2cnc[nH]2)NC(=O)[C@H]([C@@H](C)O)NC(=O)[C@H](CCCNC(=N)N)NC(=O)[C@H](CO)NC3=O)NC(=O)[C@H](CCCCN)NC(=O)[C@H](CC(=O)O)NC(=O)[C@H](CC(N)=O)NC(=O)[C@H](CC(=O)O)NC(=O)[C@@H]2CCCN2C1=O | < 5.30 | 6.70
3 | CC[C@H](C)[C@@H]1NC(=O)[C@@H]2CSSC[C@@H]3NC(=O)[C@H](C(C)C)NC(=O)[C@H](CC(C)C)NC(=O)[C@H](CC(N)=O)NC(=O)[C@@H]4CCCN4C(=O)[C@H](CCCNC(=N)N)NC(=O)[C@H](CSSC[C@H](NC(=O)[C@@H](N)CC(=O)O)C(=O)N[C@@H](CC(C)C)C(=O)NCC(=O)N[C@@H](Cc4ccccc4)C(=O)N[C@@H](CCSC)C(=O)N[C@@H](CCCNC(=N)N)C(=O)N[C@@H](CCCCN)C(=O)N2)NC(=O)[C@H](CSSC[C@@H](C(=O)N[C@@H](CCCCN)C(=O)N[C@@H](Cc2ccc(O)cc2)C(=O)N[C@H](C(=O)N[C@@H](CCCNC(=N)N)C(N)=O)C(C)C)NC(=O)[C@H](Cc2c[nH]c4ccccc24)NC(=O)[C@H](CCCCN)NC(=O)[C@H](Cc2cnc[nH]2)NC(=O)[C@H]([C@@H](C)O)NC(=O)[C@H](CCCNC(=N)N)NC(=O)[C@H](CO)NC3=O)NC(=O)[C@H](CCCCN)NC(=O)[C@H](CC(=O)O)NC(=O)[C@H](CC(N)=O)NC(=O)[C@H](CC(=O)O)NC(=O)[C@@H]2CCCN2C1=O (H-DCLGFMRKCIPDNDKCCRPNLVCSRTHKWCKYVR-NH2; disulfide 2-17, 9-23, 16-30) | < 5.30 | 5.63
4 | CC[C@H](C)[C@@H]1NC(=O)[C@@H]2CSSC[C@@H]3NC(=O)[C@H](C(C)C)NC(=O)[C@H](CC(C)C)NC(=O)[C@H](CC(N)=O)NC(=O)[C@@H]4CCCN4C(=O)[C@H](CCCNC(=N)N)NC(=O)[C@H](CSSC[C@H](NC(=O)[C@@H](N)CC(=O)O)C(=O)N[C@@H](CC(C)C)C(=O)NCC(=O)N[C@@H](Cc4ccccc4)C(=O)N[C@@H](CCSC)C(=O)N[C@@H](CCCNC(=N)N)C(=O)N[C@@H](CCCCN)C(=O)N2)NC(=O)[C@H](CSSC[C@@H](C(=O)N[C@@H](Cc2c[nH]c4ccccc24)C(=O)N[C@@H](Cc2ccc(O)cc2)C(=O)N[C@H](C(=O)N[C@@H](Cc2ccccc2)C(N)=O)C(C)C)NC(=O)[C@H](Cc2c[nH]c4ccccc24)NC(=O)[C@H](CCCCN)NC(=O)[C@H](Cc2c[nH]cn2)NC(=O)[C@H]([C@@H](C)O)NC(=O)[C@H](CCCNC(=N)N)NC(=O)[C@H](CO)NC3=O)NC(=O)[C@H](CCCCN)NC(=O)[C@H](CC(=O)O)NC(=O)[C@H](CC(N)=O)NC(=O)[C@H](CC(=O)O)NC(=O)[C@@H]2CCCN2C1=O (H-DCLGFMRKCIPDNDKCCRPNLVCSRTHKWCWYVF-NH2; disulfide 2-17, 9-23, 16-30) | < 5.30 | < 5.31
5 | CC[C@H](C)[C@@H]1NC(=O)[C@@H]2CSSC[C@@H]3NC(=O)[C@H](C(C)C)NC(=O)[C@H](CC(C)C)NC(=O)[C@H](CC(N)=O)NC(=O)[C@@H]4CCCN4C(=O)[C@H](CCCNC(=N)N)NC(=O)[C@H](CSSC[C@H](NC(=O)[C@@H](N)CC(=O)O)C(=O)N[C@@H](CC(C)C)C(=O)NCC(=O)N[C@@H](Cc4ccccc4)C(=O)N[C@@H](CCSC)C(=O)N[C@@H](CCCNC(=N)N)C(=O)N[C@@H](CCCCN)C(=O)N2)NC(=O)[C@H](CSSC[C@@H](C(=O)N[C@@H](CCCNC(=N)N)C(=O)N[C@@H](Cc2ccc(O)cc2)C(=O)N[C@H](C(=O)N[C@@H](Cc2ccccc2)C(N)=O)C(C)C)NC(=O)[C@H](Cc2c[nH]c4ccccc24)NC(=O)[C@H](CCCCN)NC(=O)[C@H](Cc2cnc[nH]2)NC(=O)[C@H]([C@@H](C)O)NC(=O)[C@H](CCCNC(=N)N)NC(=O)[C@H](CO)NC3=O)NC(=O)[C@H](CCCCN)NC(=O)[C@H](CC(=O)O)NC(=O)[C@H](CC(N)=O)NC(=O)[C@H](CC(=O)O)NC(=O)[C@@H]2CCCN2C1=O (H-DCLGFMRKCIPDNDKCCRPNLVCSRTHKWCRYVF-NH2; disulfide 2-17, 9-23, 16-30) | < 5.30 | 6.02
6 | CC[C@H](C)[C@@H]1NC(=O)[C@@H]2CSSC[C@@H]3NC(=O)[C@H](C(C)C)NC(=O)[C@H](CC(C)C)NC(=O)[C@H](CC(N)=O)NC(=O)[C@@H]4CCCN4C(=O)[C@H](CCCNC(=N)N)NC(=O)[C@H](CSSC[C@H](NC(=O)[C@@H](N)CC(=O)O)C(=O)N[C@@H](CC(C)C)C(=O)NCC(=O)N[C@@H](Cc4ccccc4)C(=O)N[C@@H](CCSC)C(=O)N[C@@H](CCCNC(=N)N)C(=O)N[C@@H](CCCCN)C(=O)N2)NC(=O)[C@H](CSSC[C@@H](C(=O)N[C@@H](CCCCN)C(=O)N[C@@H](Cc2ccc(O)cc2)C(=O)N[C@H](C(=O)N[C@@H](Cc2ccccc2)C(N)=O)C(C)C)NC(=O)[C@H](Cc2c[nH]c4ccccc24)NC(=O)[C@H](CCCCN)NC(=O)[C@H](Cc2cnc[nH]2)NC(=O)[C@H]([C@@H](C)O)NC(=O)[C@H](CCCNC(=N)N)NC(=O)[C@H](CO)NC3=O)NC(=O)[C@H](CCCCN)NC(=O)[C@H](CC(=O)O)NC(=O)[C@H](Cc2c[nH]c3ccccc23)NC(=O)[C@H](CC(=O)O)NC(=O)[C@@H]2CCCN2C1=O (H-DCLGFMRKCIPDWDKCCRPNLVCSRTHKWCKYVF-NH2; disulfide 2-17, 9-23, 16-30) | < 5.30 | 7.10
7 | CC[C@H](C)[C@@H]1NC(=O)[C@@H]2CSSC[C@@H]3NC(=O)[C@H](C(C)C)NC(=O)[C@H](CC(C)C)NC(=O)[C@H](CC(N)=O)NC(=O)[C@@H]4CCCN4C(=O)[C@H](CCCNC(=N)N)NC(=O)[C@H](CSSC[C@H](NC(=O)[C@@H](N)CC(=O)O)C(=O)N[C@@H](CC(C)C)C(=O)NCC(=O)N[C@@H](CCC(=O)O)C(=O)N[C@@H](CCSC)C(=O)N[C@@H](CCCNC(=N)N)C(=O)N[C@@H](CCCCN)C(=O)N2)NC(=O)[C@H](CSSC[C@@H](C(=O)N[C@@H](CCCCN)C(=O)N[C@@H](Cc2ccc(O)cc2)C(=O)N[C@H](C(=O)N[C@@H](Cc2ccccc2)C(N)=O)C(C)C)NC(=O)[C@H](Cc2c[nH]c4ccccc24)NC(=O)[C@H](CCCCN)NC(=O)[C@H](Cc2cnc[nH]2)NC(=O)[C@H]([C@@H](C)O)NC(=O)[C@H](CCCNC(=N)N)NC(=O)[C@H](CO)NC3=O)NC(=O)[C@H](CCCCN)NC(=O)[C@H](CC(=O)O)NC(=O)[C@H](CC(N)=O)NC(=O)[C@H](CC(=O)O)NC(=O)[C@@H]2CCCN2C1=O (H-DCLGEMRKCIPDNDKCCRPNLVCSRTHKWCKYVF-NH2; disulfide 2-17, 9-23, 16-30) | < 5.30 | < 5.30
8 | CC[C@H](C)[C@@H]1NC(=O)[C@@H]2CSSC[C@@H]3NC(=O)[C@H](C(C)C)NC(=O)[C@H](CC(C)C)NC(=O)[C@H](CC(N)=O)NC(=O)[C@@H]4CCCN4C(=O)[C@H](CCCNC(=N)N)NC(=O)[C@H](CSSC[C@H](NC(=O)[C@@H](N)Cc4c[nH]c5ccccc45)C(=O)N[C@@H](CC(C)C)C(=O)NCC(=O)N[C@@H](Cc4ccccc4)C(=O)N[C@@H](CCSC)C(=O)N[C@@H](CCCNC(=N)N)C(=O)N[C@@H](CCCCN)C(=O)N2)NC(=O)[C@H](CSSC[C@@H](C(=O)N[C@@H](CCCCN)C(=O)N[C@@H](Cc2ccc(O)cc2)C(=O)N[C@H](C(=O)N[C@@H](Cc2ccccc2)C(N)=O)C(C)C)NC(=O)[C@H](Cc2c[nH]c4ccccc24)NC(=O)[C@H](CCCCN)NC(=O)[C@H](Cc2cnc[nH]2)NC(=O)[C@H]([C@@H](C)O)NC(=O)[C@H](CCCNC(=N)N)NC(=O)[C@H](CO)NC3=O)NC(=O)[C@H](CCCCN)NC(=O)[C@H](CC(=O)O)NC(=O)[C@H](CC(N)=O)NC(=O)[C@H](CC(=O)O)NC(=O)[C@@H]2CCCN2C1=O (H-WCLGFMRKCIPDNDKCCRPNLVCSRTHKWCKYVF-NH2; disulfide 2-17, 9-23, 16-30) | < 5.30 | 7.15
